pIC50, pKd: −log10 of the molar value. In brackets after ≈: the same amount, converted by molar mass. Activity calls are given as the source filed them. The rule behind the calls is not given here. Positions of bridges follow the written chain, without caps; N, C: chain ends. Non-standard residues stand in square brackets, D forms with d. Residues, ends and D or L forms follow the SMILES beside them. Dab = NCC[C@H](N)C(=O)O
How the values were obtained:
Staphylococcus aureus [1] = assay: Antibacterial activity against Staphylococcus aureus ATCC 29213 by CLSI broth microdilution method; type: functional
In short: (§1)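 MICs by CLSI broth microdilution in cation-adjusted Mueller-Hinton broth. Strains came from ATCC or an in-house collection; NovaBlue was purchased.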

[2] = Binding affinity to Escherichia coli MurF by HTS assay in absence of ATP
[3] = Binding affinity to Escherichia coli MurF by HTS assay in presence of ATP
Escherichia coli [4] = assay: Antibacterial activity against LPS-deffective Escherichia coli OC2530 by CLSI broth microdilution method; type: functional; in short: as §1
Escherichia coli [5] = assay: Binding affinity to Escherichia coli MurF assessed as increase in enzyme melting temperature by thermofluor analysis in presence of ATP
In short: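 ThermoFluor thermal shift binding assay on E. coli MurF run in the presence of ATP; read-out is the change in Tm.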

[6] = Inhibition of Escherichia coli MurF assessed as appearance of UDP-MurNAc-pentapeptide product by HPLC
In short: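 HPLC assay of E. coli MurF. Enzyme at 4 nM final in 100 mM Tris-Cl pH 8.5, 5 mM ATP, 300 mM NaCl, preincubated 10 min at room temperature with compound or DMSO. D-Ala-D-Ala and a completed Mpl reaction supplying UDP-MurNAc-tripeptide were then added. Reaction ran 15 min at 37°C and was stopped with trifluoroacetic acid. Pentapeptide and tripeptide peaks were quantified by HPLC to give IC50.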

Escherichia coli [7] = assay: Inhibition of Escherichia coli OC2530 MurF assessed as ratio of UDP-MurNAc-tripeptide/UDP-MurNAc-pentapeptide level at 2 times MIC after 30 mins by HPLC
In short: (§2)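 UDP-precursor pools. 125 ml OC2530 cultures at A600 0.3 treated with 2x MIC compound or DMSO for 30 min. Cells chilled, washed in cold 0.9% NaCl and lysed in cold 5% trichloroacetic acid 30 min on ice. Supernatants ether-extracted six times. UDP-MurNAc-tripeptide and -pentapeptide purified and quantitated. One representative of two independent experiments.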

Pseudomonas aeruginosa = assay: Antibacterial activity against Pseudomonas aeruginosa ATCC 27853 by CLSI broth microdilution method; type: functional; in short: as §1
Escherichia coli [8] = assay: Effect on muropeptide composition in LPS-deffective Escherichia coli OC2530 assessed as increase in UDP-MurNAc-tripeptide level at 2 times MIC after 30 mins relative to control; type: functional; in short: as §2
Staphylococcus aureus [9] = assay: Antibacterial activity against Staphylococcus aureus OC4172 by CLSI broth microdilution method; type: functional; in short: as §1
Escherichia coli [10] = assay: Bactericidal activity against LPS-deffective Escherichia coli OC2530 assessed as log reduction in CFU at 2 times MIC after 3 hrs relative to control; type: functional
In short: (§3)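 Killing. OC2530 at mid-log treated with 2x MIC compound. Aliquots taken from replicate Bioscreen wells at set times, serially diluted in PBS, spiral-plated and colonies counted. Mean ± SD of two independent experiments.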

Escherichia coli [11] = assay: Bactericidal activity against LPS-deffective Escherichia coli OC2530 assessed as log reduction in CFU at 2 times MIC after 30 mins relative to control; type: functional; in short: as §3
Escherichia coli [12] = assay: Antibacterial activity against Escherichia coli OC2605 by CLSI broth microdilution method; type: functional
In short: (§4)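 Broth microdilution MIC following CLSI method, in cation-adjusted Mueller-Hinton broth; strains from ATCC or the company strain collection.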

Escherichia coli [13] = assay: Antibacterial activity against Escherichia coli NovaBlue by CLSI broth microdilution method in presence of permeabilizer polymyxin B nonapeptide; type: functional; in short: as §1
Escherichia coli [14] = assay: Antibacterial activity against Escherichia coli OC9040 by CLSI broth microdilution method; type: functional; in short: as §1
Staphylococcus aureus [15] = assay: Antibacterial activity against methicillin-resistant Staphylococcus aureus COL OC3726 by CLSI broth microdilution method; type: functional; in short: as §4
Enterococcus faecium = assay: Antibacterial activity against Enterococcus faecium OC3312 by CLSI broth microdilution method; type: functional; in short: as §1
Escherichia coli [16] = assay: Antibacterial activity against mid-log culture of LPS-deffective Escherichia coli OC2530 assessed as cell lysis at 2 times MIC by optical density study; type: functional, organism-based
In short: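 Growth curve. E. coli OC2530 grown with aeration to mid-log (A600 0.3), compound added at 2x MIC final. Samples transferred at once to replicate Bioscreen wells, 37°C with continuous shaking, A580 read every 15 min; 10 wells per culture.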

Escherichia coli [17] = assay: Antibacterial activity against LPS-deffective Escherichia coli OC2530 by CLSI broth microdilution method in presence of permeabilizer polymyxin B nonapeptide; type: functional
Escherichia coli [18] = assay: Antibacterial activity against Escherichia coli ATCC 25922 by CLSI broth microdilution method in presence of permeabilizer polymyxin B nonapeptide; type: functional; in short: as §1
Escherichia coli [19] = assay: Antibacterial activity against LPS-deffective Escherichia coli OC2530 assessed as cell lysis at 2 times MIC by colony forming assay; type: functional, organism-based
Enterococcus faecalis = assay: Antibacterial activity against Enterococcus faecalis ATCC 29212 by CLSI broth microdilution method; type: functional; in short: as §1
Staphylococcus aureus [20] = assay: Antibacterial activity against methicillin-resistant Staphylococcus aureus OC2878 by CLSI broth microdilution method; type: functional; in short: as §4
Escherichia coli [21] = assay: Effect on muropeptide composition in LPS-deffective Escherichia coli OC2530 assessed as decrease in UDP-MurNAc-pentapeptide level at 2 times MIC after 30 mins relative to control; type: functional; parameters: scale not given: the % may be the effect or the level left; in short: as §2
Escherichia coli [22] = assay: Antibacterial activity against Escherichia coli ATCC 25922 by CLSI broth microdilution method; type: functional; in short: as §1
Escherichia coli [23] = assay: Antibacterial activity against Escherichia coli NovaBlue by CLSI broth microdilution method; type: functional; in short: as §1
Escherichia coli [24] = assay: Ratio of Kd for Escherichia coli MurF in absence of ATP to Kd for Escherichia coli MurF in presence of ATP

Structure (SMILES): COc1cccc(C(=O)NC(c2ccccc2OC)c2cc(Cl)c3cccnc3c2O)c1 (stereo unspecified)
- MIC (Staphylococcus aureus [1]): > 32 µg/mL
- pKd [2]: 5.00
- pKd [3]: 4.85
- MIC (Escherichia coli [4]): > 32 µg/mL
- ΔTm (Escherichia coli [5]): 2.2 °C
- pIC50 [6]: 5.72

Structure (SMILES): Cc1ccc(C(NC(=O)c2ccccc2)c2ccc3cccnc3c2O)cc1 (stereo unspecified)
- MIC (Staphylococcus aureus [1]): 32 µg/mL (≈ 86.9 µM)
- Ratio (Escherichia coli [7]): 0.02
- pKd [2]: 4.48
- pKd [3]: 4.70
- MIC (Escherichia coli [4]): 32 µg/mL (≈ 86.9 µM)
- ΔTm (Escherichia coli [5]): 2.41 °C
- pIC50 [6]: 6.06

Structure (SMILES): O=C(Nc1ccc(F)cc1)OC(CCN1CCC(O)(c2ccc(Cl)cc2)CC1)c1ccccc1 (stereo unspecified)
- MIC (Pseudomonas aeruginosa): > 32 µg/mL
- fold change (FC) (Escherichia coli [8]): 15
- MIC (Staphylococcus aureus [9]): 8 µg/mL (≈ 16.6 µM)
- Activity (Escherichia coli [10]): 5
- Activity (Escherichia coli [11]): 1
- MIC (Escherichia coli [12]): > 32 µg/mL
- MIC (Staphylococcus aureus [1]): 16 µg/mL (≈ 33.1 µM)
- MIC (Escherichia coli [13]): 16 µg/mL
- MIC (Escherichia coli [14]): > 32 µg/mL
- MIC (Staphylococcus aureus [15]): 16 µg/mL (≈ 33.1 µM)
- MIC (Enterococcus faecium): 16 µg/mL (≈ 33.1 µM)
- Activity (Escherichia coli [16]): Active
- MIC (Escherichia coli [17]): 4 µg/mL
- MIC (Escherichia coli [18]): 16 µg/mL
- MIC (Escherichia coli [4]): 8 µg/mL (≈ 16.6 µM)
- Activity (Escherichia coli [19]): Active
- MIC (Enterococcus faecalis): 16 µg/mL (≈ 33.1 µM)
- MIC (Staphylococcus aureus [20]): 16 µg/mL (≈ 33.1 µM)
- Activity (Escherichia coli [21]): 50%
- MIC (Escherichia coli [22]): > 32 µg/mL
- MIC (Escherichia coli [23]): > 64 µg/mL
- pIC50 [6]: 4.59

Structure (SMILES): N[C@@H]1CONC1=O [CYCLOSERINE]
- MIC (Pseudomonas aeruginosa): > 128 µg/mL
- MIC (Staphylococcus aureus [9]): 32 µg/mL (≈ 313 µM)
- Activity (Escherichia coli [10]): >5
- Activity (Escherichia coli [11]): 0.5
- MIC (Escherichia coli [12]): 16 µg/mL (≈ 157 µM)
- MIC (Staphylococcus aureus [1]): 32 µg/mL (≈ 313 µM)
- MIC (Escherichia coli [13]): 64 µg/mL
- MIC (Escherichia coli [14]): 32 µg/mL (≈ 313 µM)
- Ratio (Escherichia coli [7]): 30.3
- MIC (Staphylococcus aureus [15]): 32 µg/mL (≈ 313 µM)
- MIC (Enterococcus faecium): 64 µg/mL (≈ 627 µM)
- Activity (Escherichia coli [16]): Active
- MIC (Escherichia coli [17]): 64 µg/mL
- MIC (Escherichia coli [18]): 32 µg/mL
- MIC (Escherichia coli [4]): 64 µg/mL (≈ 627 µM)
- Activity (Escherichia coli [19]): Active
- MIC (Enterococcus faecalis): 128 µg/mL (≈ 1250 µM)
- MIC (Staphylococcus aureus [20]): 64 µg/mL (≈ 627 µM)
- MIC (Escherichia coli [22]): 32 µg/mL (≈ 313 µM)
- MIC (Escherichia coli [23]): 64 µg/mL (≈ 627 µM)

Structure (SMILES): O=C(NC(c1ccc2c(c1)OCO2)c1ccc2cccnc2c1O)c1ccccc1 (stereo unspecified)
- MIC (Staphylococcus aureus [1]): 32 µg/mL (≈ 80.3 µM)
- pKd [2]: 4.30
- pKd [3]: 4.92
- MIC (Escherichia coli [4]): 32 µg/mL (≈ 80.3 µM)
- ΔTm (Escherichia coli [5]): 1.74 °C
- Ratio (Escherichia coli [24]): 4
- pIC50 [6]: 6.36

Structure (SMILES): COc1cccc(C(=O)NC(c2ccc3c(c2)OCO3)c2cc(Cl)c3cccnc3c2O)c1 (stereo unspecified)
- MIC (Staphylococcus aureus [1]): > 32 µg/mL
- pKd [2]: 5.48
- pKd [3]: 5.35
- MIC (Escherichia coli [4]): > 32 µg/mL
- ΔTm (Escherichia coli [5]): 1.59 °C
- pIC50 [6]: 6.12

Structure (SMILES): COc1ccc(C(NC(=O)c2ccccc2)c2ccc3cccnc3c2O)cc1OC (stereo unspecified)
- MIC (Staphylococcus aureus [1]): 32 µg/mL (≈ 77.2 µM)
- Ratio (Escherichia coli [7]): 0.04
- pKd [2]: 4.00
- pKd [3]: 4.85
- MIC (Escherichia coli [4]): 8 µg/mL (≈ 19.3 µM)
- ΔTm (Escherichia coli [5]): 2.86 °C
- Ratio (Escherichia coli [24]): 4
- pIC50 [6]: 4.80

Structure (SMILES): COc1cccc(C(=O)NC(/C=C/c2ccccc2)c2cc(Cl)c3cccnc3c2O)c1 (stereo unspecified)
- MIC (Staphylococcus aureus [1]): > 32 µg/mL
- pKd [2]: 5.48
- pKd [3]: 5.00
- MIC (Escherichia coli [4]): > 32 µg/mL
- ΔTm (Escherichia coli [5]): 1.81 °C
- pIC50 [6]: 5.90

Structure (SMILES): COc1ccc(C(=O)NC(c2ccc(OC)c(OC)c2)c2cc(Cl)c3cccnc3c2O)cc1 (stereo unspecified)
- MIC (Staphylococcus aureus [1]): > 64 µg/mL
- MIC (Escherichia coli [4]): > 64 µg/mL
- ΔTm (Escherichia coli [5]): 0.74 °C
- pIC50 [6]: 4.60

Structure (SMILES): COc1ccc(C(NC(=O)c2cccc(OC)c2)c2cc(Cl)c3cccnc3c2O)cc1 (stereo unspecified)
- MIC (Staphylococcus aureus [1]): > 32 µg/mL
- pKd [2]: 5.60
- pKd [3]: 4.96
- MIC (Escherichia coli [4]): > 32 µg/mL
- ΔTm (Escherichia coli [5]): 1.82 °C
- pIC50 [6]: 6.48

Structure (SMILES): CC(C)C[C@@H]1NC(=O)[C@@H](Cc2ccccc2)NC(=O)[C@H](CCN)NC(=O)[C@@H](NC(=O)[C@H](CCN)NC(=O)[C@@H](N)[C@@H](C)O)CCNC(=O)[C@H]([C@@H](C)O)NC(=O)[C@H](CCN)NC(=O)[C@H](CCN)NC1=O [POLYMYXIN B NONAPEPTIDE] (H-T[Dab][Dab][Dab][dF]L[Dab][Dab]T; lactam 3-C)
- MIC (Staphylococcus aureus [1]): 50 µg/mL (≈ 51.9 µM)
- MIC (Escherichia coli [4]): 6.2 µg/mL (≈ 6.44 µM)
- MIC (Escherichia coli [23]): 25 µg/mL (≈ 26 µM)

Structure (SMILES): O=C(NC(c1ccccc1F)c1ccc2cccnc2c1O)c1ccccc1 (stereo unspecified)
- MIC (Staphylococcus aureus [1]): 32 µg/mL (≈ 85.9 µM)
- pKd [2]: 4.70
- pKd [3]: 4.70
- MIC (Escherichia coli [4]): 16 µg/mL (≈ 43 µM)
- ΔTm (Escherichia coli [5]): 3.35 °C
- pIC50 [6]: 6.10
